# High-throughput results: PubChem, Johns Hopkins Ion Channel Center
# KCNQ1 act: human KCNQ1 channel potentiation or activation. CHO-K1 KCNQ1, thallium flux FluxOR fluorescence; active compounds read high. actives 0.35% (n = 310,000). B-score at 10 µM. P51787;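 active = fluorescence ratio B-score, a plate-corrected score, at least three library SD, with initial intensity B-score within 5 SD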
#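 Assay system: CHO-K1 cells stably expressing KCNQ1; Medium: assay buffer with matched DMSO; Also added: K+/Tl+ depolarizing stimulus; Dosing: single dose; Timing: dye 90 min, compound 20 min, room temperature; Measured by: kinetic FluxOR thallium fluorescence, 10-s 1-Hz baseline, 110-s post-stimulus read; Read-out: peak-minus-minimum fluorescence over initial fluorescence, negative-control normalized, B-scored.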
# KCNQ1 inh: human KCNQ1 channel inhibition; P51787; CHO-K1 KCNQ1, FluxOR thallium flux fluorescence; active compounds read high; B-score at 10 µM; actives 1.3% (n = 310,000); AID 2642;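 active = compounds whose thallium flux B-score, printed positive for inhibition, exceeds three library SD while starting fluorescence stays within three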;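 also: channel opened by potassium depolarization with thallium stimulus after 20 min compound exposure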
# KCNK9 inh: human KCNK9 channel inhibition; Q9NPC2; HEK293 KCNK9, FluxOR thallium flux fluorescence; active compounds read low; B-score at 10 µM; actives 1.2% (n = 310,000);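 active = ratio B-score over 3 SD below the library mean, with starting fluorescence within 5 SD of its mean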;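 also: negative B-score means less thallium flux so channel inhibition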
# Target sequence (Q9NPC2 whole entry, looked up): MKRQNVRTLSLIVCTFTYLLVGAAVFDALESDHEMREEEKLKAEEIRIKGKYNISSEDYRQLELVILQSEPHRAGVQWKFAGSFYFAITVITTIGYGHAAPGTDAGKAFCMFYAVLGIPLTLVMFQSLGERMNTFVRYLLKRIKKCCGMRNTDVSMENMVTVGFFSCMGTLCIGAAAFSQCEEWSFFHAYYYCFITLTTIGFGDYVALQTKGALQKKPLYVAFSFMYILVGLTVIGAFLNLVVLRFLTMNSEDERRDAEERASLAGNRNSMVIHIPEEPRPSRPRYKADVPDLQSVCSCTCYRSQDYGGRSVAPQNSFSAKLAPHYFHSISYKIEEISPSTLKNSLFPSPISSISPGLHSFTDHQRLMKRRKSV
# KCNK3 inh: human KCNK3 channel inhibition, primary screen; O14649; CHO-KCNK3 thallium flux, FluxOR fluorescence; active compounds read low; B-score at 10 µM; actives 0.84% (n = 340,000); AID 602410;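 active = B-score under library mean minus 4 SD, starting fluorescence ratio at most library mean plus 5 SD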;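 also: more negative B-score means stronger inhibition of thallium flux through KCNK3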
# hERG rescue: compounds protecting human hERG from proarrhythmic drug block. Q12809. CHO-hERG, FluxOR thallium flux, dofetilide IC70 present. activation (rescue from dofetilide block), less the hit threshold, % at 10 µM. actives 0.51% (n = 310,000);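 active = activation above the mean of controls blocked by dofetilide plus 5 SD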;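 also: thallium influx through hERG after potassium depolarization seen as dye fluorescence rise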
# Kir21 inh: blocks the mouse Kir2.1 inward-rectifier potassium channel; AID 1672; actives 0.85% (n = 310,000); P35561; HEK293-Kir2.1, FluxOR thallium flux fluorescence; active compounds read low; B-score at 10 µM;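 active = fluorescence ratio B-score at or below minus 3 SD of library scores, with starting-brightness B-score within 2 SD, cut at about -4.2 in these data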;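 also: channel flux triggered by added potassium and thallium sulfate stimulus; B-score of peak minus minimum fluorescence over baseline after thallium stimulus; more negative B-score means stronger Kir2.1 block with less thallium influx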
# KCNK9 block conf: human KCNK9 inhibitor confirmation; AID 492992; inhibition, % at 10 µM; shares compounds with KCNK9 inh; actives 43% (n = 4,900); HEK293 KCNK9 cells, FluxOR thallium flux fluorescence;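 active = thallium signal inhibited by more than 5 SD of the compound-free buffer control wells, on both duplicate plates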;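 also: 0% = assay buffer control wells without compound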
# Kir2-1 spec: tests whether KCNK9 modulators also affect mouse Kir2.1; inhibition, % at 10 µM; Kir2.1 cells, FluxOR thallium flux fluorescence; AID 492993; shares compounds with KCNK9 inh; actives 4% (n = 4,900);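 active = thallium signal drop more than 5 SD beyond the mean of the no-compound control wells, seen in both duplicate plates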;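 also: signal is fluorescence rise after thallium addition divided by baseline fluorescence; plate controls were assay buffer only for no effect and full block by chlorpromazine control for full effect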
# HEK293 Tl ctr: second check of KCNK9 modulator effects in non-induced HEK293 cells | shares compounds with KCNK9 inh | actives 40% (n = 4,900) | inhibition, % at 10 µM | FluxOR thallium flux | AID 492997;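 active = thallium signal drop beyond 5 SD of the untreated control mean, on both duplicate plates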;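 also: plate controls were buffer only IC0 wells for no effect and SID17386958 at its maximal inhibitory level for full effect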
# * marks the source's active call; other numbers are inactive results; i = inactive; nt = not tested or not shown. An excerpt weighted towards active compounds, which were near 3.8% of everything screened.
SMILES,KCNQ1 act,KCNQ1 inh,KCNK9 inh,KCNK3 inh,hERG rescue,Kir21 inh,KCNK9 block conf,Kir2-1 spec,HEK293 Tl ctr
Cc1ccc(S(=O)(=O)Nc2ccccc2C(=O)N2CCN(C)CC2)cc1,i,i,i,i,-11,-0.53,nt,nt,nt
CSc1ccc(C(=O)C2CCCN(C(=O)c3ccc4c(c3)OCO4)C2)cc1 (centres undefined),i,i,i,i,-5,0.11,i,i,i
CN(CC(=O)Nc1ccc(F)c(F)c1F)C(=O)CN1C(=O)C2CCCCC2C1=O (centres undefined),i,i,i,i,-5,0.03,nt,nt,nt
Cc1ccc(SCC(=O)O/N=C(\N)c2ccc([N+](=O)[O-])cc2)cc1,i,i,i,i,-10,-0.87,i,i,i
COc1ccc(C(C(=O)NCCC(C)C)N(CCO)C(=O)c2snc(C(N)=O)c2N)cc1 (centres undefined),i,i,i,i,-3,1.7,nt,nt,nt
O=C(CSc1nc2ccccc2c(=O)n1-c1ccccc1)N1CCCc2ccccc21,i,i,i,i,-4,1,i,i,i
CCOc1ccc(NC(=O)CN(C)C(=O)CCc2ccccc2Cl)cc1OCC,i,i,i,i,-22,0.24,nt,nt,nt
COc1ccccc1C(CC(=O)c1ccccc1)CC(=O)c1ccccc1,i,i,-8.6*,i,-11,0.18,30%*,i,31%*
O=C1c2nccnc2C(=O)N1c1ccc(F)cc1,i,i,i,i,-8,0.03,nt,nt,nt
Cc1cccc(OCC(O)CN2CCNCC2)c1 (centres undefined),i,i,i,i,-2,-1.1,nt,nt,nt
CCCCOP(=O)(OCCCC)C1(C)CC(=O)CC(C)(C)C1 (centres undefined),nt,nt,nt,i,nt,nt,nt,nt,nt
COCCC(=O)N1CCCC(C(=O)c2ccc(C(F)(F)F)cc2)C1 (centres undefined),i,i,i,i,-1,-0.47,nt,nt,nt
O=C1ON=C(c2ccc(Cl)cc2)/C1=C/c1ccc(O)cc1,i,8*,i,nt,-9,-6.1*,i,i,i
COc1ccc(-c2[nH]ncc2/C=C(/C#N)C(=O)NC2CCCCC2)cc1,i,i,i,i,-10,-1,i,i,i
CCOc1ccccc1C(=O)Nc1cccc2ccccc12,i,i,i,i,-2,1.5,nt,nt,nt
CCOc1ccc(-c2nc(C#N)c(N3CCCCCC3)o2)cc1,i,i,-8.6*,i,-20,-1.9,50%*,i,40%*
CCC(=NCCc1c(C)[nH]c2ccccc12)C1=C(O)CC(c2ccccc2)CC1=O (centres undefined),i,i,i,i,-6,-0.65,i,i,i
CCOc1ccc(NC(=O)CN(c2cc(C)cc(C)c2)S(=O)(=O)c2c(C)noc2C)cc1,i,i,i,i,-2,0,nt,nt,nt
CC(C)COc1ccc(C(=O)Nc2scc(-c3ccc(Cl)cc3Cl)c2C(N)=O)cc1,i,i,i,i,-12,-0.54,i,i,i
CSc1ccc(C(=O)C2CCCN(C(=O)c3cc4cc(F)ccc4[nH]3)C2)cc1 (centres undefined),i,i,i,i,-11,-3.3,i,i,i
CC(C)C1CC(CCN)(Cc2ccccc2)CCO1 (centres undefined),i,i,i,i,-9,-1.1,nt,nt,nt
CC1CN(S(=O)(=O)c2ccc(C(=O)Nc3nnc(-c4ccc5c(c4)CCCC5)o3)cc2)CC(C)O1 (centres undefined),i,i,i,i,-9,1.4,i,i,i
COc1cccc(OC)c1CN1CCCC(C(=O)c2ccccc2SC)C1 (centres undefined),i,i,i,i,-24,-1.9,i,i,i
CCOC(=O)Cn1c(=O)oc2cc(S(=O)(=O)N3CCN(C(=O)c4ccco4)CC3)ccc21,i,i,i,i,-12,0.18,nt,nt,nt
CC(=O)Nc1ccc(NC(=O)C(C)OC(=O)C2(c3ccccc3F)CCCC2)cc1 (centres undefined),nt,nt,nt,i,nt,nt,nt,nt,nt
SMILES,KCNQ1 act,KCNQ1 inh,KCNK9 inh,KCNK3 inh,hERG rescue,Kir21 inh,KCNK9 block conf,Kir2-1 spec,HEK293 Tl ctr
CCc1ccccc1N1C(=O)CC(Sc2nccc(C)n2)C1=O (centres undefined),i,i,i,i,-6,-1.5,i,i,i
CN1C(=O)c2cccc3c(Cl)ccc(c23)C1=O,i,i,i,i,-9,-1.4,nt,nt,nt
Cc1sc2ncnc(N3CCC(C(=O)NNC(=O)COc4ccc(Cl)cc4)CC3)c2c1C,nt,nt,nt,i,nt,nt,nt,nt,nt
CN1C(=O)C(c2nnc(Nc3cccc4ccccc34)s2)C2CC1(C)Oc1ccccc12 (centres undefined),nt,nt,nt,i,nt,nt,nt,nt,nt
CC(C)c1cc(C(N)=O)c(NC(=O)c2cccc(COc3ccc(Cl)cc3)c2)s1,i,i,i,i,-9,0.7,nt,nt,nt
CCOC(=O)c1c(NC(=O)CSc2nnc(C)c(=O)[nH]2)sc(C)c1-c1ccc(C)cc1,i,i,i,i,-15,0.03,i,i,i
COc1ccc(NC(=O)CSc2nnc(Cc3cccs3)n2-c2ccc(C)cc2)cc1,i,i,i,i,-7,-1,i,i,i
CC(C)N(Cc1ccccc1)S(=O)(=O)c1cccs1,i,i,-8.5*,-11*,-3,-4.8*,40%*,i,37%*
CC(C)CCC1(C)NC(=O)N(CC(=O)c2ccc[nH]2)C1=O (centres undefined),i,i,i,i,-6,0.53,nt,nt,nt
Cc1c(Cl)c([N+](=O)[O-])nn1Cc1ccc(C(=O)N/N=C\c2cccc(Br)c2)o1,i,i,-8.5*,i,-11,-0.36,42%*,i,27%*
Cc1nc(SCC(=O)N2c3ccccc3NC(=O)CC2C)c2c(C)c(C)sc2n1 (centres undefined),nt,nt,nt,i,nt,nt,nt,nt,nt
O=C(c1cccc(S(=O)(=O)N2CCCCC2)c1)N(CCc1ccccc1)Cc1ccccc1,i,6*,-16*,i,-16,-2.8,62%*,i,36%*
CSc1ccc(CN(C)CC(=O)Nc2ccc(C)cc2Br)cc1,i,i,i,i,-7,1,i,i,i
Clc1cccc(N2CCN(Cc3nnc(-c4ccccc4)o3)CC2)c1,i,i,i,i,-13,-0.29,i,i,i
